ChEMBL document CHEMBL1134286, “Novel erythromycin derivatives with aryl groups tethered to the C-6 position are potent protein synthesis inhibitors and active against multidrug-resistant respiratory pathogens” (J Med Chem, 2001)
In brackets after ≈: the same amount, converted by molar mass.

Key:
[1] = test system: Streptococcus pneumoniae; assay: Minimum inhibitory concentration against Streptococcus pneumoniae ATCC 6303 Ery-S; assay type: functional
How it was run: (§1)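 MICs were determined by agar dilution following National Committee for Clinical Laboratory Standards recommendations. Values are in µg/mL.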

[2] = Minimum inhibitory concentration against Streptococcus pneumoniae 5737 MLSB; assay type: functional; how it was run: as §1
[3] = Minimum inhibitory concentration against Streptococcus pyogenes EES 61 Ery-S; assay type: functional; how it was run: as §1
[4] = test system: Staphylococcus aureus; assay: Minimum inhibitory concentration against Staphylococcus aureus A 5177 MLSB-i; assay type: functional; how it was run: as §1
[5] = test system: Streptococcus pneumoniae; assay: Minimum inhibitory concentration against Streptococcus pneumoniae 5649 efflux; assay type: functional; how it was run: as §1
[6] = test system: Staphylococcus aureus; assay: Minimum inhibitory concentration against Staphylococcus aureus ATCC 6538PEry-S; assay type: functional; conditions: ATCC 6538P; how it was run: as §1
[7] = test system: Staphylococcus aureus; assay: Minimum inhibitory concentration against Staphylococcus aureus A 5278 MLSB-c; assay type: functional; how it was run: as §1
[8] = Minimum inhibitory concentration against Streptococcus pyogenes 930MLSB; assay type: functional; how it was run: as §1
[9] = Minimum inhibitory concentration against Haemophilus influenzae DILL Amp-R; assay type: functional; how it was run: as §1
[10] = Minimum inhibitory concentration against Streptococcus pyogenes PIU2548 efflux; assay type: functional; how it was run: as §1
[11] = species on record: Mus musculus; assay: Mouse protection tests for effective dose against Streptococcus pneumoniae 6303 ((erythromycin susceptible strain)) infected mice; assay type: functional
[12] = species on record: Mus musculus; assay: Mouse protection tests for effective dose against Staphylococcus aureus 10649 ((erythromycin susceptible strain)) infected mice; assay type: functional
[13] = test system: Streptococcus pneumoniae; assay: Minimum inhibitory concentration against Streptococcus pneumoniae 6303 (erythromycin susceptible strain); assay type: functional; how it was run: as §1
[14] = test system: Staphylococcus aureus; assay: Minimum inhibitory concentration against Staphylococcus aureus 10649 (erythromycin susceptible strain); assay type: functional; how it was run: as §1
[15] = test system: Streptococcus pneumoniae; assay: Cell free inhibiting activity against MLSB-resistant strain Streptococcus pneumoniae 1813 (methylated ribosomes for transcription/translation assay)
[16] = test system: Streptococcus pneumoniae; assay: Cell free inhibiting activity against erythromycin-susceptible strain Streptococcus pneumoniae 5635 (Wild type ribosomes for transcription/translation assay); assay type: functional
How it was run: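 Cell-free coupled transcription/translation assay using bacterial ribosome S-30 extracts. Wild-type ribosomes were isolated from the erythromycin-susceptible strain S. pneumoniae 5635. Inhibition is reported as IC50 (µM).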

Structure (SMILES)	MIC [1] [µg/mL]	MIC [2] [µg/mL]	MIC [3] [µg/mL]	MIC [4] [µg/mL]	MIC [5] [µg/mL]	MIC [6] [µg/mL]	MIC [7] [µg/mL]	MIC [8] [µg/mL]	MIC [9] [µg/mL]	MIC [10] [µg/mL]	MIC [13] [µg/mL]	MIC [14] [µg/mL]	IC50 [15] [nM]	IC50 [16] [nM]	ED50 [11] [mg/kg]	ED50 [12] [mg/kg]
C=CCO[C@]1(C)C[C@@H](C)C(=O)[C@H](C)[C@H]2NC(=O)O[C@]2(C)[C@@H](CC)OC(=O)[C@H](C)[C@@H](O[C@H]2C[C@@](C)(OC)[C@@H](O)[C@H](C)O2)[C@H](C)[C@H]1O[C@@H]1O[C@H](C)C[C@H](N(C)C)[C@H]1O	0.03 (≈ 0.0375 µM)	> 128	0.03 (≈ 0.0375 µM)	0.78 (≈ 0.976 µM)	2 (≈ 2.5 µM)	0.2 (≈ 0.25 µM)	> 100	> 128	2 (≈ 2.5 µM)	8 (≈ 10 µM)	–	–	–	–	–	–
CC[C@H]1OC(=O)[C@H](C)C(=O)[C@H](C)[C@@H](O[C@@H]2O[C@H](C)C[C@H](N(C)C)[C@H]2O)[C@](C)(OCCCc2cnc3ccccc3c2)C[C@@H](C)C(=O)[C@H](C)[C@H]2NC(=O)O[C@@]21C	0.015 (≈ 0.0195 µM)	8 (≈ 10.4 µM)	0.004 (≈ 0.00521 µM)	0.1 (≈ 0.13 µM)	0.25 (≈ 0.326 µM)	0.1 (≈ 0.13 µM)	> 100	4 (≈ 5.21 µM)	2 (≈ 2.6 µM)	0.25 (≈ 0.326 µM)	0.015 (≈ 0.0195 µM)	0.1 (≈ 0.13 µM)	–	–	33	27.1
C=CCO[C@]1(C)C[C@@H](C)C(=O)[C@H](C)[C@H]2NC(=O)O[C@]2(C)[C@@H](CC)OC(=O)[C@H](C)C(=O)[C@H](C)[C@H]1O[C@@H]1O[C@H](C)C[C@H](N(C)C)[C@H]1O	0.5 (≈ 0.783 µM)	> 64	0.25 (≈ 0.391 µM)	1.56 (≈ 2.44 µM)	0.25 (≈ 0.391 µM)	0.78 (≈ 1.22 µM)	> 100	> 64	64 (≈ 100 µM)	1 (≈ 1.57 µM)	–	–	> 500000	350	–	–
CC[C@H]1OC(=O)[C@H](C)C(=O)[C@H](C)[C@@H](O[C@@H]2O[C@H](C)C[C@H](N(C)C)[C@H]2O)[C@](C)(OC/C=C/c2ccc3ncncc3c2)C[C@@H](C)C(=O)[C@H](C)[C@H]2NC(=O)O[C@@]21C	0.03 (≈ 0.0391 µM)	0.5 (≈ 0.652 µM)	0.03 (≈ 0.0391 µM)	0.2 (≈ 0.261 µM)	0.25 (≈ 0.326 µM)	0.2 (≈ 0.261 µM)	> 100	2 (≈ 2.61 µM)	4 (≈ 5.22 µM)	0.5 (≈ 0.652 µM)	0.03 (≈ 0.0391 µM)	0.2 (≈ 0.261 µM)	–	–	40.3	9.2

Further molecules by falling MIC [1], results first:

MIC [1] [µg/mL]	MIC [2] [µg/mL]	MIC [3] [µg/mL]	MIC [4] [µg/mL]	MIC [5] [µg/mL]	MIC [6] [µg/mL]	MIC [7] [µg/mL]	MIC [8] [µg/mL]	MIC [9] [µg/mL]	MIC [10] [µg/mL]	MIC [13] [µg/mL]	MIC [14] [µg/mL]	IC50 [15] [nM]	IC50 [16] [nM]	Structure (SMILES)	ED50 [11] [mg/kg]	ED50 [12] [mg/kg]
0.06 (≈ 0.0759 µM)	128 (≈ 162 µM)	0.06 (≈ 0.0759 µM)	0.05 (≈ 0.0632 µM)	1 (≈ 1.26 µM)	0.05 (≈ 0.0632 µM)	> 100	16 (≈ 20.2 µM)	4 (≈ 5.06 µM)	2 (≈ 2.53 µM)	0.06 (≈ 0.0759 µM)	0.05 (≈ 0.0632 µM)	–	–	CC[C@H]1OC(=O)[C@H](C)C(=O)[C@H](C)[C@@H](O[C@@H]2O[C@H](C)C[C@H](N(C)C)[C@H]2O)[C@](C)(OC/C=C/c2cnc3ccccc3c2)C[C@@H](C)C2=NCCN3C(=O)O[C@@]1(C)[C@H]3[C@H]2C	23.5	60.4
0.03 (≈ 0.0324 µM)	8 (≈ 8.64 µM)	0.03 (≈ 0.0324 µM)	3.1 (≈ 3.35 µM)	1 (≈ 1.08 µM)	0.2 (≈ 0.216 µM)	> 100	8 (≈ 8.64 µM)	2 (≈ 2.16 µM)	1 (≈ 1.08 µM)	–	–	–	–	CC[C@H]1OC(=O)[C@H](C)[C@@H](O[C@H]2C[C@@](C)(OC)[C@@H](O)[C@H](C)O2)[C@H](C)[C@@H](O[C@@H]2O[C@H](C)C[C@H](N(C)C)[C@H]2O)[C@](C)(OC/C=C/c2cnc3ccccc3c2)C[C@@H](C)C(=O)[C@H](C)[C@H]2NC(=O)O[C@@]21C	–	–
0.03 (≈ 0.0392 µM)	2 (≈ 2.61 µM)	0.03 (≈ 0.0392 µM)	0.1 (≈ 0.131 µM)	0.25 (≈ 0.326 µM)	0.1 (≈ 0.131 µM)	> 100	> 128	8 (≈ 10.4 µM)	0.25 (≈ 0.326 µM)	–	–	–	–	CC[C@H]1OC(=O)[C@H](C)C(=O)[C@H](C)[C@@H](O[C@@H]2O[C@H](C)C[C@H](N(C)C)[C@H]2O)[C@](C)(OC/C=C/c2cccc3ncccc23)C[C@@H](C)C(=O)[C@H](C)[C@H]2NC(=O)O[C@@]21C	–	–
0.015 (≈ 0.0196 µM)	1 (≈ 1.3 µM)	0.03 (≈ 0.0391 µM)	0.05 (≈ 0.0652 µM)	0.5 (≈ 0.652 µM)	0.05 (≈ 0.0652 µM)	> 100	4 (≈ 5.22 µM)	2 (≈ 2.61 µM)	0.5 (≈ 0.652 µM)	–	–	–	–	CC[C@H]1OC(=O)[C@H](C)C(=O)[C@H](C)[C@@H](O[C@@H]2O[C@H](C)C[C@H](N(C)C)[C@H]2O)[C@](C)(OC/C=C/c2ccc3nnccc3c2)C[C@@H](C)C(=O)[C@H](C)[C@H]2NC(=O)O[C@@]21C	–	–
